Rows were chosen to be rich in hits. Some 1.3% of all compounds tested hit in one or more screens of this group.
NR2E3 ag-1 = agonists of human NR2E3 nuclear receptor. AID 602229. CHO-S Gal4-NCOR/VP16-NR2E3 two-hybrid, luciferase. inhibition of corepressor binding, % at 3.98 µM. 360,000 compounds, 0.35% hits. Q9Y5X4;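 active = inhibition above the mean of all tested compounds plus 3 SD, cut at about 70% in these data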;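 note: 0% = DMSO with NR2E3 transfected cells and 100% = cells lacking NR2E3 construct; higher means lower luciferase signal from less NR2E3 corepressor binding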
Target sequence (Q9Y5X4 whole entry, looked up, the tested form may be a part): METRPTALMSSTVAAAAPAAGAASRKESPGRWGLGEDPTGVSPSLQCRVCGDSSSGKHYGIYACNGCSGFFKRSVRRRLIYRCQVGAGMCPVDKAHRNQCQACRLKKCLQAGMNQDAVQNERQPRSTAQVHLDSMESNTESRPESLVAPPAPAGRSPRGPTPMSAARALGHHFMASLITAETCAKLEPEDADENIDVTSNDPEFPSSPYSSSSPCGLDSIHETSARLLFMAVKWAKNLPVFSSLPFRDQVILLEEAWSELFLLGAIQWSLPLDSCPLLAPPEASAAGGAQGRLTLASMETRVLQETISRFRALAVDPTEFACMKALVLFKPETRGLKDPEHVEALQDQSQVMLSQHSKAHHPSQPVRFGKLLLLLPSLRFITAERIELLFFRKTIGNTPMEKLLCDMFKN
NR2E3 ag-2 = NR2E3 (human) agonism. Q9Y5X4. GST-NR2E3/biotin-RetCOR TR-FRET, 1536-well. inhibition of corepressor binding, % at 4.78 µM. 320,000 compounds, 0.12% hits;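 active = percent inhibition above the cutoff of mean plus 3 SD of all tested compounds, set per screening campaign, cut at about 20% in these data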;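 note: 0% = DMSO wells and 100% = biotin wells as full block of FRET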
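System: GST-NR2E3 and biotin-RetCOR proteins; probe or stimulus: 7 nM biotin-RetCOR; doses: compound at 4.8 µM, single dose; schedule: Compound–protein incubation for 5 h at 4 °C; detection: time-resolved FRET; read-out: percent inhibition; controls: biotin wells as high control, 0.6% DMSO wells as low control; format: 1536-well plates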
PP5 inh = inhibitors of human protein phosphatase 5 (PP5); P53041; purified PP5c, OMFP substrate fluorescence; inhibition, % at 6.7 µM; 320,000 compounds, 0.18% hits; AID 1987;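 active = inhibition above the campaign's mean inhibition across all tested compounds plus 3 SD, cut at about 9.5% in these data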;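 note: 0% = DMSO only and 100% = 100 µM cantharidin control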
PP1 inh = blocks human PP1-alpha phosphatase, a PP5 counter-screen; P62136; purified PP1alpha, OMFP fluorescence; inhibition, % at 6.7 µM; 320,000 compounds, 0.9% hits;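 active = inhibition above the mean inhibition of all tested compounds plus 3 SD, computed separately for each screening campaign, cut at about 15% in these data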
NR2E3 ag conf = NR2E3 agonism confirmed in two-hybrid assay; shares compounds with NR2E3 ag-1; CHO-S mammalian two-hybrid NR2E3-NCOR, luciferase luminescence; inhibition, % at 3.98 µM; 2,300 compounds, 51% hits;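 active = average inhibition above a cutoff equal to the mean inhibition of all tested compounds plus one SD, cut at about 70% in these data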;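 note: 0% = DMSO in NR2E3 cells and 100% = DMSO in cells lacking NR2E3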
VP16 counter = reduces GAL4-VP16 reporter signal in NR2E3 counterscreen | shares compounds with NR2E3 ag-1 | CHO-S GAL4-VP16 luciferase reporter, luminescence | inhibition, % at 3.98 µM | 2,300 compounds, 29% hits;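 active = mean inhibition above a cutoff equal to the average over all tested compounds plus one standard deviation, cut at about 70% in these data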;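 note: luciferase from a UAS reporter driven by GAL4-VP16 transactivation; 0% = DMSO with VP16-transfected cells and 100% = DMSO with cells lacking VP16; higher means less reporter light so more repression of VP16 activity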
Active calls of the source: *.

C=C1C(=O)OC2CC(C)C3C=CC(=O)C3(C)C(O)C12 (stereo unspecified) was read as NR2E3 ag-1 92*, NR2E3 ag conf 99* and VP16 counter 41.
For CC(=O)O[C@H]1C[C@@H]2OC3C=C(C)CCC3(C)[C@@]1(C)[C@@]21CO1 (stereo partly specified) the results were NR2E3 ag-1 101*, NR2E3 ag conf 98* and VP16 counter 97*.
NC(=O)c1cn(C2OC(CO)C(O)C2O)c2ncnc(N)c12 (stereo unspecified) was read as NR2E3 ag-1 101*, NR2E3 ag-2 -1, PP5 inh -3, PP1 inh -4, NR2E3 ag conf 99* and VP16 counter 99*.
For COCCCNC(=O)c1c(NC(=O)c2ccco2)n(Cc2ccccc2)c2nc3ccccc3nc12 the results were NR2E3 ag-1 -2, NR2E3 ag-2 3, PP5 inh -2 and PP1 inh -4.
CC(C)c1ccc(C(c2c(O)c3ccccc3oc2=O)c2c(O)c3ccccc3oc2=O)cc1 was read as NR2E3 ag-1 75*, NR2E3 ag conf 91* and VP16 counter 53.
Screening CC(C)c1ccc(-n2c(O)c(C=NC(CCS(C)=O)C(=O)O)c(=O)[nH]c2=S)cc1 (stereo unspecified) returned NR2E3 ag-1 -7, NR2E3 ag-2 6, PP5 inh -2 and PP1 inh -6.
